MEKK2 mut-MEK5 = signal of MEK5 binding to mutant human MEKK2 PB1 domain. bead flow cytometry, Alexa488-MEK5 binding to MEKK2 mutant. percent response, % at 10 µM. 290,000 compounds, 0.35% hits. AID 1530; in the data active means percent response above about 24%, passing the limit was not always enough
FID counter = displaces DNA intercalator in HCV helicase counter-screen; 290,000 compounds, 0.17% hits; DNA fluorescent intercalator displacement, fluorescence; inhibition, % at 7.9 µM; AID 1845; in the data active means inhibition above about 37%;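 further: higher means more ethidium bromide displaced from hairpin DNA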
MEKK2 WT-MEK5 = raises or lowers MEK5 binding to wildtype human MEKK2 PB1 domain; AID 1531; 290,000 compounds, 1.1% hits; bead flow cytometry, Alexa488-MEK5 binding to MEKK2 WT; actives lie on both sides; binding response (% of control), % at 10 µM; Q9Y2U5; in the data active means binding response below about 67% or above about 130%
MEKK3 PB1 HTS = MEKK3-MEK5 PB1 interaction, increase or decrease; Q99759; bead-based flow cytometry, Alexa488-MEK5 binding to MEKK3; actives lie on both sides; 0 = blocked by unlabeled MEK5, 100 = vehicle; binding response (% of control), % at 10 µM; 290,000 compounds, 1.4% hits; AID 1529;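 active means binding response more than 3 SD above or below the average of its plate-row segment, actives on both sides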;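 further: Alexa488 bead fluorescence after subtracting the streptavidin-only scavenger bead signal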
Target sequence (Q99759 whole entry, looked up): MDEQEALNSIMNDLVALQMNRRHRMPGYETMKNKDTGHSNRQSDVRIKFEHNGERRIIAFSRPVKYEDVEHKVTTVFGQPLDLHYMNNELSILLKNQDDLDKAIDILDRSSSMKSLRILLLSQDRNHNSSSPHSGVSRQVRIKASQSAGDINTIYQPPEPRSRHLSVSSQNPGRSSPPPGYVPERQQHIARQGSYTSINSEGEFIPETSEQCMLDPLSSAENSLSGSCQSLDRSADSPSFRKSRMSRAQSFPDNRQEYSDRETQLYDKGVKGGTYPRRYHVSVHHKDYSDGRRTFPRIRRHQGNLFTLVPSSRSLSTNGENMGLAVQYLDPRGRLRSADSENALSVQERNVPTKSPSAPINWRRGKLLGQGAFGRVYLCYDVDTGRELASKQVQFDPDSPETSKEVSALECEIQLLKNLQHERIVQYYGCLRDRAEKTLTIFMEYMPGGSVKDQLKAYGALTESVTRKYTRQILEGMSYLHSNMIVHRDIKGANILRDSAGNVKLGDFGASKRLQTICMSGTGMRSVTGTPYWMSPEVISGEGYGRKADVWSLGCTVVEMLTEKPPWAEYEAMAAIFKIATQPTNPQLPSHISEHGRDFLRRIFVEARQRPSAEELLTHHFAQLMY
HCV NS3 hel inh = blocks Hepatitis C virus NS3 helicase unwinding. AID 1800. inhibition, % at 10.9 µM. NS3 helicase DNA unwinding, Cy5 molecular beacon fluorescence. 290,000 compounds, 0.56% hits;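 active means inhibition above the mean of all tested compounds plus 3 SD, set per campaign, cut at about 35% in these data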
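Assay system: hepatitis C virus NS3 helicase domain fragment enzyme. Also added: annealed dual-labelled DNA beacon duplex, ATP-started. Timing: 1 h reaction at 25 °C, ATP-initiated. Technique: Cy5 fluorescence at 0 and 60 min, beacon hairpin quenching. Evaluation: % inhibition of unwinding. Replication: one well per compound.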
T cruzi inh = blocks replication of Trypanosoma cruzi; T. cruzi beta-gal in NIH3T3, luminescence, 90 h; 300,000 compounds, 1.4% hits; inhibition, % (concentration not given with the values);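 active means mean inhibition across valid replicates above about 55%, limit read from the data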;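 further: signal also drops with host cell toxicity which is not excluded here; higher percent means less beta-gal luminescence so fewer parasites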
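Assay system: NIH/3T3 host cells with β-galactosidase reporter T. cruzi; input: 5,000 host fibroblasts per well; compound: single 50 nL compound addition per well in DMSO; timing: ≥90 h infection period, 3 h prior cell attachment; measured by: GalScreen β-gal luminescence, detergent lysis, 60 min; evaluation: percent inhibition of parasite-derived β-gal signal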
MEKK2wt confirm = raises or lowers MEK5 binding to wildtype human MEKK2, retest. bead flow cytometry, Alexa488-MEK5 binding to MEKK2 WT; actives lie on both sides. AID 1892. shares compounds with MEKK3 PB1 HTS. 5,900 compounds, 2.4% hits. binding response (% of control), % at 10 µM; in the data active means binding response below about 16% or above about 210%; inactive means in between
MEKK2mut-MEK5 = signal of MEK5 binding to mutant human MEKK2, retest. shares compounds with MEKK3 PB1 HTS. 5,900 compounds, 2% hits. percent response, % at 10 µM. AID 1893. bead flow cytometry, Alexa488-MEK5 binding to MEKK2 mutant; in the data active means percent response mostly above about 71%, no sharp cut-off; inactive means mostly below about 38%;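 further: higher means compound restores mutant binding toward wildtype level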
MEKK3 confirm = MEKK3-MEK5 PB1 inhibition, single concentration confirmation; shares compounds with MEKK3 PB1 HTS; bead flow cytometry, Alexa488-MEK5 binding to MEKK3; hits give low values; binding response (% of control), % at 10 µM; 5,900 compounds, 1.8% hits;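 active means binding response below 72% of control, or above a set upper limit, though filed actives all read lower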
Hits are given with their value; [ ] = remark or other dose. The list is not random: actives were taken first. Their share in the collection is about 4.1%.

COc1cc(/C=C/C(=O)OCC(=O)Nc2cc(C(F)(F)F)ccc2N2CCOCC2)ccc1O was read as MEKK2 mut-MEK5 inactive, FID counter inactive, MEKK2 WT-MEK5 inactive, MEKK3 PB1 HTS 152, HCV NS3 hel inh inactive, T cruzi inh inactive, MEKK2wt confirm inactive, MEKK2mut-MEK5 inactive and MEKK3 confirm inactive.
For Cc1cc(C)cc(OCC(=O)Nc2ccc(F)cc2)c1 the results were MEKK2 mut-MEK5 inactive, FID counter inactive, MEKK2 WT-MEK5 inactive, MEKK3 PB1 HTS inactive, HCV NS3 hel inh inactive and T cruzi inh inactive.
`CSc1nc(-c2ccccc2)nn1C(=O)c1ccco1` gave MEKK2 mut-MEK5 inactive, FID counter inactive, MEKK2 WT-MEK5 1.0[inhibitor], MEKK3 PB1 HTS 1.0[inhibitor], HCV NS3 hel inh inactive, T cruzi inh inactive, MEKK2wt confirm inactive, MEKK2mut-MEK5 inactive and MEKK3 confirm inactive.
`Cc1ccc(-c2cc(C(=O)N3CCCC3)c3ccccc3n2)s1` gave MEKK2 mut-MEK5 inactive, FID counter inactive, MEKK2 WT-MEK5 inactive, MEKK3 PB1 HTS inactive, HCV NS3 hel inh inactive and T cruzi inh inactive.
Cc1ccc(C(C)C)c(OCCNCCc2ccccc2)c1 was read as MEKK2 mut-MEK5 inactive, FID counter inactive, MEKK2 WT-MEK5 160, MEKK3 PB1 HTS inactive, HCV NS3 hel inh inactive, T cruzi inh inactive, MEKK2wt confirm inactive, MEKK2mut-MEK5 inactive and MEKK3 confirm inactive.
For CN1CCN(Cn2cc(/C=C/C(=O)c3ccccc3)c3ccccc32)CC1 the results were MEKK2 mut-MEK5 inactive, FID counter inactive, MEKK2 WT-MEK5 142.0, MEKK3 PB1 HTS inactive, HCV NS3 hel inh inactive, T cruzi inh inactive, MEKK2wt confirm inactive, MEKK2mut-MEK5 inactive and MEKK3 confirm inactive.
`CN(C)CCCN1c2ccccc2Sc2ccc(Cl)cc21` gave MEKK2 mut-MEK5 inactive, FID counter inactive, MEKK2 WT-MEK5 153, MEKK3 PB1 HTS inactive, HCV NS3 hel inh inactive, T cruzi inh inactive, MEKK2wt confirm inactive, MEKK2mut-MEK5 inactive and MEKK3 confirm inactive.
CCOc1ccc(CN(C)CC(=O)Nc2ccc3c(c2)CCC3)cc1OC was read as MEKK2 mut-MEK5 inactive, FID counter inactive, MEKK2 WT-MEK5 inactive, MEKK3 PB1 HTS inactive, HCV NS3 hel inh inactive and T cruzi inh inactive.
`COc1ccccc1NS(=O)(=O)c1cc(NC(=O)c2cc3ccccc3oc2=O)ccc1C` gave MEKK2 mut-MEK5 inactive, FID counter inactive, MEKK2 WT-MEK5 inactive, MEKK3 PB1 HTS 157, HCV NS3 hel inh inactive, T cruzi inh inactive, MEKK2wt confirm inactive, MEKK2mut-MEK5 inactive and MEKK3 confirm inactive.
`CC1CC(C)(C)Nc2ccc(OC(=O)c3ccco3)cc21` (stereo not drawn) gave MEKK2 mut-MEK5 inactive, FID counter inactive, MEKK2 WT-MEK5 inactive, MEKK3 PB1 HTS inactive, HCV NS3 hel inh inactive and T cruzi inh inactive.
Screening C=C(C)CSc1[nH]c(=O)cc(C)c1C#N returned MEKK2 mut-MEK5 inactive, FID counter inactive, MEKK2 WT-MEK5 inactive, MEKK3 PB1 HTS inactive, HCV NS3 hel inh inactive and T cruzi inh inactive.
Screening Cc1ccc2sc(N(CCCN(C)C)C(=O)c3nc4ccccc4s3)nc2c1C returned MEKK2 mut-MEK5 inactive, FID counter inactive, MEKK2 WT-MEK5 144.0, MEKK3 PB1 HTS inactive, HCV NS3 hel inh inactive, T cruzi inh inactive, MEKK2wt confirm inactive, MEKK2mut-MEK5 inactive and MEKK3 confirm inactive.
For CC(C)CC(=O)NS(=O)(=O)c1ccc(NS(C)(=O)=O)cc1 the results were MEKK2 mut-MEK5 inactive, FID counter inactive, MEKK2 WT-MEK5 inactive, MEKK3 PB1 HTS inactive, HCV NS3 hel inh inactive and T cruzi inh inactive.
Screening CCOCCCN1CN(Cc2ccccc2)CNC1=S returned MEKK2 mut-MEK5 inactive, FID counter inactive, MEKK2 WT-MEK5 inactive, MEKK3 PB1 HTS 128.0, HCV NS3 hel inh inactive, T cruzi inh inactive, MEKK2wt confirm inactive, MEKK2mut-MEK5 inactive and MEKK3 confirm inactive.
`Cn1cnnc1Sc1nc([N+](=O)[O-])nn1C` gave MEKK2 mut-MEK5 inactive, FID counter inactive, MEKK2 WT-MEK5 inactive, MEKK3 PB1 HTS inactive, HCV NS3 hel inh inactive and T cruzi inh inactive.
Screening CCCCC(=O)N(c1ccc(C)c(C)c1)C1C=CS(=O)(=O)C1 (stereo not drawn) returned MEKK2 mut-MEK5 inactive, FID counter inactive, MEKK2 WT-MEK5 -7.0[inhibitor], MEKK3 PB1 HTS 1.0[inhibitor], HCV NS3 hel inh inactive, T cruzi inh inactive, MEKK2wt confirm inactive, MEKK2mut-MEK5 inactive and MEKK3 confirm inactive.
Cc1cc2c(=O)n(Cc3ccco3)c(SCC(=O)NCc3ccco3)nc2s1 was read as MEKK2 mut-MEK5 inactive, FID counter inactive, MEKK2 WT-MEK5 2.0[inhibitor], MEKK3 PB1 HTS 2.0[inhibitor], HCV NS3 hel inh inactive, T cruzi inh inactive, MEKK2wt confirm inactive, MEKK2mut-MEK5 inactive and MEKK3 confirm inactive.
Screening Cc1ccc(CC(=O)Nc2ccc(S(=O)(=O)Nc3ncccn3)cc2)cc1 returned MEKK2 mut-MEK5 inactive, FID counter inactive, MEKK2 WT-MEK5 inactive, MEKK3 PB1 HTS inactive, HCV NS3 hel inh inactive and T cruzi inh inactive.
Screening COC(=O)N/N=C/c1cc(Cl)c(OCc2ccc(F)cc2)c(OC)c1 returned MEKK2 mut-MEK5 inactive, FID counter inactive, MEKK2 WT-MEK5 inactive, MEKK3 PB1 HTS 128, HCV NS3 hel inh inactive, T cruzi inh inactive, MEKK2wt confirm inactive, MEKK2mut-MEK5 inactive and MEKK3 confirm inactive.
Screening Cc1c(C)c2cc(Cl)c(OCC(=O)NC3CC(C)(C)NC(C)(C)C3)cc2oc1=O returned MEKK2 mut-MEK5 inactive, FID counter inactive, MEKK2 WT-MEK5 inactive, MEKK3 PB1 HTS inactive, HCV NS3 hel inh inactive and T cruzi inh inactive.
CCCCCCc1ccc(N2C[C@H](Cc3ccccc3)[C@@H](CC(=O)Nc3ccccc3)C2=O)cc1 was read as MEKK2 mut-MEK5 inactive, FID counter inactive, MEKK2 WT-MEK5 inactive, MEKK3 PB1 HTS inactive, HCV NS3 hel inh inactive and T cruzi inh inactive.
For COCC(C)NCc1cccc2ccccc12 (stereo not drawn) the results were MEKK2 mut-MEK5 inactive, FID counter inactive, MEKK2 WT-MEK5 inactive, MEKK3 PB1 HTS inactive, HCV NS3 hel inh inactive and T cruzi inh inactive.
For COCc1cc(=O)[nH]c(Nc2nc3ccccc3o2)n1 the results were MEKK2 mut-MEK5 inactive, FID counter inactive, MEKK2 WT-MEK5 inactive, MEKK3 PB1 HTS inactive, HCV NS3 hel inh inactive and T cruzi inh inactive.

Screens as filed in PubChem BioAssay.
